{"source": "paper PMC4324687", "about": "(Pharmacology Research & Perspectives, 2015)", "key": {"CYP3A4": {"system": "CYP3A4", "conditions": "human liver microsomes; ref F. Hoffmann-La Roche, data on file; cited from earlier work"}, "[1]": {"conditions": "ref F. Hoffmann-La Roche, data on file, cited from earlier work"}, "[2]": {"assay": "Metabolic profiling of pooled plasma", "format": "in vivo, human", "conditions": "for proportion of total chromatographic radioactivity in plasma, overall: over the 48-h interval postdose"}, "[3]": {"assay": "Pharmacokinetics of 14C-vemurafenib-related material", "format": "in vivo, human", "conditions": "for Cmax, mean ± SD [CV%]: single oral 960-mg dose"}, "[4]": {"format": "in vivo, human"}, "[5]": {"assay": "Metabolic profiling of pooled feces", "format": "in vivo, human"}, "[6]": {"system": "patients with metastatic melanoma", "assay": "Safety assessments in patients with metastatic melanoma", "format": "in vivo, human", "outline": "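Seven patients received a single oral 960-mg dose of 14C-labelled test compound on day 15 after ≥8 h fasting. Monitoring ran through the study and a 28-day follow-up and covered adverse events, routine laboratory values, physical examination, vital signs, electrocardiography, dermatology, and head/neck and chest CT. SCC cases were followed until death, consent withdrawal or loss to follow-up. Severity was graded by NCI CTCAE v4.0 and summarised.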"}, "[7]": {"conditions": "cited from earlier work"}, "[8]": {"conditions": "cited from earlier work", "remark": "listed apart in the source"}, "[9]": {"assay": "Metabolic profiling of pooled urine", "format": "in vivo, human", "conditions": "single pool 0–96 h"}, "[10]": {"conditions": "dog plasma after oral administration; ref F. Hoffmann-La Roche, data on file; cited from earlier work"}, "[11]": {"conditions": "plasma, N=5, listed as 14C-vemurafenib"}, "[12]": {"conditions": "within 18 days after dosing, listed as 14C-vemurafenib"}, "[13]": {"conditions": "laboratory evaluation, of seven patients"}}, "note": "“And” between values parts separate entries of the source, which are not always exact repeats. Identical values can stand only once. Like-named read-outs stand apart in the source and are kept apart here."}
{"compound": "CCCS(=O)(=O)Nc1ccc(F)c(C(=O)c2c[nH]c3ncc(-c4ccc(Cl)cc4)cc23)c1F", "note": "[vemurafenib]", "values": [{"measurement": "primary enzyme responsible for metabolism and formation of hydroxylated metabolites", "setting": "CYP3A4", "value": "CYP3A4 was the primary enzyme"}, {"measurement": "component status of unchanged parent drug in plasma", "setting": "[1]; rat plasma after oral administration", "value": "major component"}, {"measurement": "route of recovery of vemurafenib-derived radioactivity (parent plus metabolites)", "setting": "[1]; rats", "value": "primarily recovered in feces"}, {"measurement": "proportion of radioactivity in pooled plasma, mean ± SD", "setting": "[2]; 4–6 h pool", "value": "99.5 ± 1.4", "unit": "%"}, {"measurement": "proportion of radioactivity in pooled plasma, mean ± SD", "setting": "[2]; 12–24 h pool", "value": "95.9 ± 5.5", "unit": "%"}, {"measurement": "proportion of radioactivity in pooled plasma, mean ± SD", "setting": "[2]; 36–48 h pool", "value": "96.0 ± 3.8", "unit": "%"}, {"measurement": "proportion of total chromatographic radioactivity in plasma, overall", "setting": "[2]; listed as parent compound", "value": 95, "unit": "%"}, {"measurement": "proportion of total chromatographic radioactivity in plasma, overall", "setting": "[2]; listed as parent molecule", "value": "> 95", "unit": "%"}, {"measurement": "Blood/plasma AUC ratio, mean ± SD [CV%]", "setting": "[3]; N=5", "value": "0.72 ± 0.050 [6.83]"}, {"measurement": "14C-vemurafenib-related material that might be bound to the cellular compartment in whole blood", "setting": "[3]; assuming 40–50% of whole blood is cells", "value": "10–20%"}, {"measurement": "Tmax, median (minimum–maximum)", "setting": "[3]; blood, N=5", "value": "4.1 (4–12) ^1 h"}, {"measurement": "t½ (elimination half-life), mean ± SD [CV%]", "setting": "[3]; blood, N=5", "value": "84.4 ± 24.6 [29.1] h"}, {"measurement": "Cmax, mean ± SD [CV%]", "setting": "[3]; blood, N=5", "value": "5.25 ± 1.71 [32.5] μg eq/mL"}, {"measurement": "Blood/plasma AUC ratio, range", "setting": "[3]; human, blood and plasma, oral, 960 mg", "value": "0.69–0.81"}, {"measurement": "plasma elimination half-life of 14C-vemurafenib-related material, range", "setting": "[3]; plasma", "value": "51 to 86", "unit": "h"}, {"measurement": "Tmax, median (minimum–maximum)", "setting": "[3]; plasma, N=5", "value": "4.1 (4–12) ^1 h"}, {"measurement": "t½ (elimination half-life) of 14C-vemurafenib-related material, mean ± SD [CV%]", "setting": "[3]; plasma, N=5", "value": 71, "unit": "h"}, {"measurement": "t½ (elimination half-life) of 14C-vemurafenib-related material, mean ± SD [CV%]", "setting": "[3]; [11]", "value": "71.1 ± 15.4 [21.6] h"}, {"measurement": "Cmax, mean ± SD [CV%]", "setting": "[3]; [11]", "value": "7.83 ± 2.28 [29.1] μg eq/mL"}, {"measurement": "time within which the majority of fecal radioactivity was eliminated", "setting": "[4]; cumulative excretion in feces", "value": "≤ 264", "unit": "h"}, {"measurement": "time within which the majority of urinary radioactivity was eliminated", "setting": "[4]; cumulative excretion in urine", "value": "≤ 192", "unit": "h"}, {"measurement": "radioactivity recovered in feces, mean ± SD", "setting": "[4]; within 18 days after dosing", "value": "Approximately 94%"}, {"measurement": "radioactivity recovered in feces, range", "setting": "[4]; within 18 days after dosing", "value": "89.4–97.6%"}, {"measurement": "radioactivity recovered in urine, mean", "setting": "[4]; within 18 days after dosing", "value": "≤ 1", "unit": "%"}, {"measurement": "radioactivity recovered in urine, range", "setting": "[4]; within 18 days after dosing", "value": "0.56–1.63%"}, {"measurement": "radioactivity recovered in feces, mean ± SD", "setting": "[4]; [12]", "value": "94.1% and 94.1 ± 2.7%"}, {"measurement": "radioactivity recovered in urine, mean", "setting": "[4]; [12]", "value": "< 1", "unit": "%"}, {"measurement": "14C-vemurafenib-related material recovered from urine and feces, range", "setting": "[4]; within 18 days after dosing, seven patients", "value": "91.0–98.3%"}, {"measurement": "proportion of radioactivity in feces, mean", "setting": "[5]; 48–96 h pool", "value": "55.5 ± 20.1", "unit": "%"}, {"measurement": "% of the total input dose found in pooled feces", "setting": "[5]; first 48 h", "value": 38, "unit": "%"}, {"measurement": "proportion of all recovered radioactivity in feces, mean ± SD", "setting": "[5]; first 48 h pool", "value": "94.2 ± 5.8", "unit": "%"}, {"measurement": "% of the total radioactive dose found in pooled feces", "setting": "[5]; within the first 96 h", "value": "~55", "unit": "%"}, {"measurement": "severity of most adverse events", "setting": "[6]; NCI CTCAE grade 1 or 2", "value": "mild or moderate"}, {"measurement": "serious adverse events (all grade 3), number of events", "setting": "[6]; cuSCC, cuSCC and keratoacanthoma, considered related", "value": "Three"}, {"measurement": "elevated low-density lipoprotein cholesterol level", "setting": "[6]; [13]", "value": "three"}, {"measurement": "grade 3 lymphopenia", "setting": "[6]; [13]", "value": "four"}, {"measurement": "low white blood cell count", "setting": "[6]; [13]", "value": "three"}, {"measurement": "changes in electrocardiography or vital signs", "setting": "[6]; seven patients", "value": "No clinically significant changes"}, {"measurement": "patients with at least one adverse event related to vemurafenib", "setting": "[6]; seven patients", "value": "All patients"}, {"measurement": "treatment discontinuation because of an adverse event", "setting": "[6]; seven patients", "value": "No patient discontinued treatment"}, {"measurement": "tolerability", "setting": "[6]; seven patients, 960 mg twice daily", "value": "well-tolerated"}, {"measurement": "maximum tolerated dose and recommended dose for further clinical evaluation", "setting": "[7]; phase 1 data, ref Flaherty et al. [2010]", "value": 960, "unit": "mg twice daily"}, {"measurement": "pharmacokinetics with hand-filled capsules versus tablets", "setting": "[7]; phase 1 trial PLX06-02, ref phase 1 trial PLX06-02", "value": "No differences"}, {"measurement": "median elimination half-life (population PK modeling)", "setting": "[8]; continual multiple-dose vemurafenib, ref Genentech, Inc. [2014]", "value": 57, "unit": "h"}, {"measurement": "elimination half-life after a single dose", "setting": "[8]; single dose, ref Ribas et al. [2014]", "value": "~25", "unit": "h"}, {"measurement": "% of total administered (input radioactive) dose in urine", "setting": "[9]", "value": "~1", "unit": "%"}, {"measurement": "component status of unchanged parent drug in plasma", "setting": "[10]", "value": "major component"}]}
